Measured values published in ChEMBL document CHEMBL5346868 (Eur J Med Chem, 2023).

Tests used:
Enterovirus A71 = assay: Antiviral activity against human Enterovirus 71 BrCr infected in human RD cells assessed as reduction of virus induced cytopathic effect incubated for 3 days by MTS assay; assay type: functional, organism-based; settings: Enterovirus A, 72 h
Procedure, shortened: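 Confluent RD cells (EMEM, 10% heat-inactivated FBS) are infected with ~100 CCID50 of EV71 BrCr and treated with a compound dilution series. After 3 days at 37 °C, 5% CO2, residual viability is measured by MTS. EC50 is the concentration giving 50% antiviral effect, from at least 2–3 independent experiments.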

[1] = Cytotoxicity against human RD cells by MTS assay; assay type: toxicity, cell-based
Procedure, shortened: (§1)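 Treated, uninfected RD or HeLa cells are run alongside the matching enterovirus CPE assays, with viability read by MTS. CC50 is the concentration giving a 50% adverse effect on host cells.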

[2] = Selectivity index, ratio of CC50 for human RD cells to EC50 for antiviral activity against human Enterovirus 71; assay type: toxicity; settings: read-out: Ratio CC50/EC50
Procedure, shortened: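 SI is calculated as CC50 on uninfected RD cells divided by EC50 in the 3-day EV71 BrCr CPE-reduction MTS assay.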

SARS-CoV-2 = assay: Antiviral activity against SARS-CoV-2 BetaCoV/Belgium/GHB-03021/2020 infected in african green monkey Vero cells assessed as decline in virus induced cytopathogenicity measured after 4 days by argon laser scanning microscopic analysis; assay type: functional, organism-based; settings: Severe acute respiratory syndrome coronavirus 2, BetaCoV/Belgium/GHB-03021/2020, Vero, 96 h
Zika virus = assay: Antiviral activity against ZIKV MR766 infected in african green monkey Vero E6 cells assessed as decline in virus induced cytopathogenicity measured after 5 days by MTS based microscopic analysis; assay type: functional, organism-based; settings: MR766, Vero C1008, 120 h
Procedure, shortened: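 Vero E6 cells (10^4/well) are seeded in MEM with 2% FCS and left to adhere overnight. Cells are then infected with ZIKV MR766 (passaged in C6/36 cells) and given 2-fold serial compound dilutions. After 5 days, CPE is scored by MTS and by microscopy of fixed, stained cells. EC50 is the 50% antiviral effect.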

[3] = Cytotoxicity against african green monkey Vero E6 cells by MTS assay; assay type: toxicity, cell-based, Vero C1008; settings: chlorocebus sabaeus
Procedure, shortened: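 Cytotoxicity is measured on treated, uninfected Vero E6 cells in parallel with the antiviral assays, using a standard MTS assay. CC50 is the concentration causing a 50% adverse effect on host cells.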

Coxsackievirus B3 = assay: Antiviral activity against Coxsackievirus B3 infected in african green monkey Vero cells assessed as reduction of virus induced cytopathic effect incubated for 3 days by MTS assay; assay type: functional, organism-based; settings: Enterovirus B, 72 h
Procedure, shortened: (§2)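 Same setup as the EV71 assay: confluent monolayers (Vero A for CVB3; HeLa for CVA21, EV68, HRV-A02, HRV-B14) are infected with virus and treated with a compound dilution series. Incubation is 3 days at 37 °C, 5% CO2, and residual viability is read by MTS. EC50 is the 50% effective concentration, mean of at least 2 independent experiments.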

[4] = Cytotoxicity against african green monkey Vero cells by MTS assay; assay type: toxicity, cell-based; settings: chlorocebus sabaeus
Coxsackievirus A21 = assay: Antiviral activity against Coxsackievirus 21 infected in human HeLa cells assessed as reduction of virus induced cytopathic effect incubated for 3 days by MTS assay; assay type: functional, organism-based; settings: Enterovirus C, 72 h
Procedure, shortened: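 HeLa cells infected with coxsackievirus A21 (~100 CCID50) and treated with a compound dilution series, as in the EV71 set-up. Incubation was 3 days at 37 °C, 5% CO2, with residual viability quantified by MTS. EC50 is the concentration giving 50% antiviral effect. Values are means of ≥2 independent experiments.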

enterovirus D68 = assay: Antiviral activity against Human enterovirus 68 infected in human HeLa cells assessed as reduction of virus induced cytopathic effect incubated for 3 days by MTS assay; assay type: functional, organism-based; settings: Enterovirus D, 72 h; procedure, shortened: as §2
rhinovirus A2 = assay: Antiviral activity against Human rhinovirus 2 infected in human HeLa cells assessed as reduction of virus induced cytopathic effect incubated for 3 days by MTS assay; assay type: functional, organism-based; settings: Rhinovirus A, 72 h; procedure, shortened: as §2
rhinovirus B14 = assay: Antiviral activity against Human rhinovirus 14 infected in human HeLa cells assessed as reduction of virus induced cytopathic effect incubated for 3 days by MTS assay; assay type: functional, organism-based; settings: Rhinovirus B, 72 h; procedure, shortened: as §2
[5] = Cytotoxicity against human HeLa cells by MTS assay; assay type: toxicity, cell-based; procedure, shortened: as §1
METTL3/METTL14 = METTL3/METTL14 (Homo sapiens, UniProt Q86U44); assay: Inhibition of human recombinant full length METTL3/human N-terminal FLAG-tagged METTL14 expressed in SF9 cells assessed as methyltransferase residual activity using ssRNA 5'-rUrArC rArCrU rCrGrA rUrCrU rGrGrA rCrUrA rArArG rCrUrG rCrUrC -3' as substrate incubated for 20 mins followed by H-SAM addition measured after 2 hrs by radio isotope reaction system analysis
Procedure, shortened: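 Compound is pre-incubated for 20 min at room temperature, then 1 μM [3H-methyl]SAM is added for 2 h at room temperature. Activity is reported as % remaining, screened at 100 μM, with IC50 from curve fits.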

Chain of METTL3/METTL14 (Q86U44 whole entry): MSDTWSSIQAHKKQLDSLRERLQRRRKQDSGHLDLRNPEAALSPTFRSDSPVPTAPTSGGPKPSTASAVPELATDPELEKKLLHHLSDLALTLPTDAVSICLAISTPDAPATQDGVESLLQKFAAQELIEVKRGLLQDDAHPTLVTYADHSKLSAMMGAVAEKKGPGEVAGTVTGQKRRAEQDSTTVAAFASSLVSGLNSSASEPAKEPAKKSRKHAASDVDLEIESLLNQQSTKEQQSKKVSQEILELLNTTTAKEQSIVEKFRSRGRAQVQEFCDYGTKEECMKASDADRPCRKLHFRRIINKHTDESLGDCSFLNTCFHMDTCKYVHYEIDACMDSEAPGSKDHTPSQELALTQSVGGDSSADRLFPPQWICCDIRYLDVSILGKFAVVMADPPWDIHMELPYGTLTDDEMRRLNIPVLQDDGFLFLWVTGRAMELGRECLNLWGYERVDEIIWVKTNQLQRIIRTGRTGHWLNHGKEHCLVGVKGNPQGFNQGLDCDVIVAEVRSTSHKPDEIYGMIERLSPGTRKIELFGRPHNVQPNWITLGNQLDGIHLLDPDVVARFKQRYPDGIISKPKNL
Chain of METTL3/METTL14 (Q9HCE5 whole entry, further chain): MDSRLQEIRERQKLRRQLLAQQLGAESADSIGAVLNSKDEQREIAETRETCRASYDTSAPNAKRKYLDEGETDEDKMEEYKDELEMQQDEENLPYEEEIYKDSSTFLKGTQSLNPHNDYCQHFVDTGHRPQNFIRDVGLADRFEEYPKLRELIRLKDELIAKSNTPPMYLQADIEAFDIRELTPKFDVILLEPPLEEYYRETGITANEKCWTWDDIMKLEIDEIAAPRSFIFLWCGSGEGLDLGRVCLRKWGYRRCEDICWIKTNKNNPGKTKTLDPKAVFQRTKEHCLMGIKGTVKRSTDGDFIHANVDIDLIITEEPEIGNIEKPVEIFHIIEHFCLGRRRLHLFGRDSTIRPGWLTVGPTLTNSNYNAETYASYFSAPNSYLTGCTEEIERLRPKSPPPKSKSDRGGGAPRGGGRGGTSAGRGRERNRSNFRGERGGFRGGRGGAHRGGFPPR

Row | SMILES | EC50 (Enterovirus A71) [µM] | CC50 [1] [µM] | selectivity ratio [2] | EC50 (SARS-CoV-2) [µM] | EC50 (Zika virus) [µM] | CC50 [3] [µM] | EC50 (Coxsackievirus B3) [µM] | CC50 [4] [µM] | EC50 (Coxsackievirus A21) [µM] | EC50 (enterovirus D68) [µM] | EC50 (rhinovirus A2) [µM] | EC50 (rhinovirus B14) [µM] | CC50 [5] [µM] | IC50 (METTL3/METTL14) [µM]
1 | C[C@H](NP(=O)(OC[C@H]1O[C@@H](n2cnc3c(NCc4cccc(C(F)(F)F)c4)ncnc32)[C@H](O)[C@@H]1O)Oc1ccccc1)C(=O)OCc1ccccc1 (some centres undefined) | 0.017 | 9.18 | 542 | > 100 | – | – | – | – | – | – | – | – | – | –
2 | OC[C@H]1O[C@@H](n2cnc3c(NCc4ccc(Cl)cc4)ncnc32)[C@H](O)[C@@H]1O | 0.236 | > 100 | > 424 | > 100 | > 100 | > 100 | – | – | – | – | – | – | – | –
3 | OC[C@H]1O[C@@H](n2cnc3c(NCc4ccccc4Cl)ncnc32)[C@H](O)[C@@H]1O | 0.117 | 28.2 | 241 | > 100 | > 100 | > 100 | – | – | – | – | – | – | – | –
4 | CC(Nc1ncnc2c1ncn2[C@@H]1O[C@H](CO)[C@@H](O)[C@H]1O)c1cccc(Cl)c1 (some centres undefined) | 1.07 | > 100 | > 93.5 | > 100 | > 100 | > 100 | > 100 | > 100 | > 100 | > 100 | > 100 | > 100 | > 100 | –
5 | OC[C@H]1O[C@@H](n2cnc3c(NCc4cccc(Cl)c4)ncnc32)[C@H](O)[C@@H]1O | 0.106 | 42.7 | 403 | > 100 | > 100 | > 100 | – | – | – | – | – | – | – | –
6 | CSC[C@H]1O[C@@H](n2cnc3c(NC(C)c4ccccc4Cl)ncnc32)[C@H](O)[C@@H]1O (some centres undefined) | > 100 | > 100 | – | > 100 | > 100 | > 100 | – | – | – | – | – | – | – | –
7 | OC[C@H]1O[C@@H](n2ccc3c(NCc4cccc(C(F)(F)F)c4)ncnc32)[C@H](O)[C@@H]1O | 0.101 | > 100 | > 1070 | > 100 | > 100 | > 100 | > 100 | > 100 | 19.9 | 91.2 | > 100 | > 100 | > 100 | 129
8 | CC(Nc1ncnc2c1ncn2[C@@H]1O[C@H](CO)[C@@H](O)[C@H]1O)c1ccccc1Cl (some centres undefined) | > 100 | > 100 | – | > 100 | > 100 | > 100 | – | – | – | – | – | – | – | –
9 | OC[C@H]1O[C@@H](n2cnc3c(NCc4cccc(S(F)(F)(F)(F)F)c4)ncnc32)[C@H](O)[C@@H]1O | 0.102 | > 100 | > 1280 | > 100 | > 100 | > 100 | > 100 | > 100 | 31.7 | > 100 | > 100 | > 100 | 88.7 | –
10 | OC[C@H]1O[C@@H](n2cnc3c(N4CCc5ccccc54)ncnc32)[C@H](O)[C@@H]1O | > 100 | > 100 | – | > 100 | > 100 | > 100 | – | – | – | – | – | – | – | –
11 | CCOC(=O)/C=C/[C@H](C[C@@H]1CCNC1=O)NC(=O)[C@@H](CC(=O)[C@@H](NC(=O)c1cc(C)on1)C(C)C)Cc1ccc(F)cc1 | – | > 1 | > 111 | – | – | – | – | – | – | – | – | – | – | –
12 | C[C@H](NP(=O)(OC[C@H]1O[C@@H](n2ccc3c(NCc4cccc(C(F)(F)F)c4)ncnc32)[C@H](O)[C@@H]1O)Oc1ccccc1)C(=O)OCc1ccccc1 (some centres undefined) | 0.6 | 42.5 | 70.8 | > 100 | – | > 100 | – | – | – | – | – | – | – | –
13 | CSC[C@H]1O[C@@H](n2ccc3c(NCc4cccc(Cl)c4)ncnc32)[C@H](O)[C@@H]1O | > 75 | > 100 | – | > 100 | > 100 | > 100 | – | – | – | – | – | – | – | –
